Values after ≈ are worked out from the molar mass of the structure shown.
How the values were obtained:
[1] = system: Staphylococcus aureus; assay: Antibacterial activity against Staphylococcus aureus ATCC 43300 measured after 18 hrs by two-fold serial dilution method; format: functional
[2] = system: Enterococcus faecalis; assay: Antibacterial activity against Enterococcus faecalis ATCC 51299 measured after 18 hrs by two-fold serial dilution method; format: functional
[3] = system: DNA; assay: Binding affinity to DNA (unknown origin) assessed as change in melting temperature at 2:1 compound to DNA ratio by UV-visible spectrophotometry; format: nucleic-acid assay
Method in brief: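 Duplex oligomer at 6 × 10⁻⁶ M in 10 mM PBS (pH 7.4) with 50 mM NaCl was annealed (90 °C, then unaided cooling) and mixed at 2 S-MGB:1 helix; the reference had no ligand. Samples were heated 10–90 °C and cooled 80–10 °C at 0.5 °C min⁻¹, with A260 recorded. Tm came from a Boltzmann sigmoid fit; three repeats.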

[4] = system: Trypanosoma brucei brucei; assay: Antiparasitic activity against bloodstream form of Trypanosoma brucei brucei Lister 427 measured after 48 hrs by alamar blue assay; format: functional
[5] = Diffusion coefficient of compound in 50% v/v pH 5 sodium acetate buffer in DMSO-d6 at 1.5 mM by DOSY analysis; format: physicochemical; settings: pH 5, 1500 µM
[6] = Aggregation property of compound in 0.1 M pH 5 sodium acetate buffer at 1.5 mM by 1H-NMR spectra analysis; format: physicochemical; settings: pH 5, 1500 µM
[7] = Aggregation property of compound in 45% DMSO-d6:55% 0.1 M pH 5 sodium acetate buffer at 1.5 mM by 1H-NMR spectra analysis; format: physicochemical; settings: pH 5, 1500 µM
Method in brief: (§1)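 Proton NMR series at a fixed 1.5 mM S-MGB. DMSO-d6 was stepped down by 5% from 80% to 25% by adding 0.1 M pH 5 sodium acetate buffer, giving twelve solvent compositions per compound.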

[8] = Aggregation property of compound at 1.5 mM by 1H-NMR spectra analysis; settings: 1500 µM
[9] = system: Leishmania donovani; assay: Antileishmanial activity against Leishmania donovani MHOM/ET/67:LV82 amastigotes infected in BMDM cell measured after 48 hrs by luciferase assay; format: functional, organism-based; settings: MHOM/ET/67:LV82, BMDM
Method in brief: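 Bone marrow-derived macrophages (0.5×10^5/well) were infected at a 20:1 […] ratio with luciferase-expressing L. donovani LV82. Free parasites were removed at 24 h post-infection, then doubling dilutions were added, starting at 25 or 20 μg mL⁻¹ from a 1 mg mL⁻¹ DMSO stock. At 72 h, luciferin (150 μg mL⁻¹) was added and bioluminescence suppression read against controls.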

[10] = system: Trypanosoma brucei brucei; assay: Antiparasitic activity against bloodstream form of tbat1-/- deficient Trypanosoma brucei brucei measured after 48 hrs by alamar blue assay; format: functional, organism-based
[11] = system: Trypanosoma congolense; assay: Antitrypanosomal activity against bloodstream form of diminazene-resistant Trypanosoma congolense DimR measured after 48 hrs by alamar blue assay; format: functional, organism-based
Method in brief: (§2)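 Bloodstream-form T. congolense IL3000 and derived diminazene-resistant lines were grown at 34 °C in humidified 5% CO2 in supplemented MEM with 20% goat serum. Cells at 2.5×10^5 per mL were seeded into serial compound dilutions and incubated 48 h. 0.49 mM resazurin solution was then added for a further 24 h.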

[12] = Resistance factor, ratio of EC50 for bloodstream form of diminazene-resistant Trypanosoma congolense EMS MUT DimR to EC50 for wild-type bloodstream form of Trypanosoma congolense; format: functional
Method in brief: (§3)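 The ratio was taken from Alamar Blue EC50s for resistant and wild-type IL3000 bloodstream-form T. congolense. Cells at 2.5×10^5 per mL were grown at 34 °C in 5% CO2 in supplemented MEM with compound for 48 h, then with resazurin for 24 h.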

[13] = system: Trypanosoma congolense; assay: Antitrypanosomal activity against bloodstream form of Trypanosoma congolense measured after 48 hrs by alamar blue assay; format: functional, organism-based; method in brief: as §2
[14] = system: Trypanosoma brucei brucei; assay: Antiparasitic activity against wild-type Trypanosoma brucei brucei measured after 48 hrs by alamar blue assay; format: functional, organism-based
[15] = system: Trypanosoma congolense; assay: Antitrypanosomal activity against bloodstream form of Trypanosoma congolense IL3000 measured after 48 hrs by alamar blue assay; format: functional, organism-based; settings: IL3000, 48 h; method in brief: as §2
[16] = system: Trypanosoma vivax; assay: Antitrypanosomal activity against Trypanosoma vivax STIB 719 by [3H]-hypoxanthine incorporation assay; format: functional, organism-based
[17] = system: Trypanosoma congolense; assay: Antitrypanosomal activity against bloodstream form of diminazene-resistant Trypanosoma congolense EMS MUT DimR measured after 48 hrs by alamar blue assay; format: functional, organism-based; method in brief: as §2
[18] = system: Trypanosoma brucei brucei; assay: Antiparasitic activity against bloodstream form of Trypanosoma brucei brucei B48 measured after 48 hrs by alamar blue assay; format: functional, organism-based; settings: B48, 48 h
[19] = Resistance factor, ratio of EC50 for bloodstream form of Trypanosoma brucei brucei B48 to EC50 for wild-type bloodstream form of Trypanosoma brucei brucei; format: functional
[20] = Cytotoxicity against rat L6 cells assessed as reduction in cell viability measured after 69 hrs by alamar blue assay; format: toxicity, cell-based
[21] = Resistance factor, ratio of EC50 for bloodstream form of tbat1-/- deficient Trypanosoma brucei brucei to EC50 for wild-type bloodstream form of Trypanosoma brucei brucei; format: functional
[22] = Resistance factor, ratio of EC50 for bloodstream form of diminazene-resistant Trypanosoma congolense DimR to EC50 for bloodstream form of wild-type Trypanosoma congolense; format: functional; method in brief: as §3
[23] = Aggregation property of compound in 70% v/v 0.1 M pH 5 sodium acetate buffer in DMSO-d6 at 1.5 mM by 1H-NMR spectra analysis; format: physicochemical; settings: pH 5, 1500 µM; method in brief: as §1

MIC80 [1] [µM] | MIC80 [2] [µM] | ΔTm [3] [°C] | EC50 [4] [nM] | SMILES | also measured
> 50 | > 50 | 0 | > 50000 | COc1cccc(/C=C/c2ccc(C(=O)Nc3cc(C(=O)NCCN4CCOCC4)n(C)c3)cc2)c1 | –
1.56 (≈ 0.954 µg/mL) | 3.12 (≈ 1.91 µg/mL) | 12 | 1560 | COc1ccc(/C=C/c2ccc(C(=O)Nc3cc(C(=O)Nc4cc(C(=O)NCCN5CCOCC5)n(C)c4)n(C)c3)cn2)cc1 | –
> 50 | > 50 | 0 | > 50000 | COc1cccc(/C=C/c2ccc(C(=O)Nc3cc(C(=O)N4CCN(C)CC4)n(C)c3)cc2)c1 | –
> 50 | > 50 | 0 | > 50000 | COc1ccc(/C=C/c2ccc(C(=O)Nc3cc(C(=O)NN(C)C)n(C)c3)cn2)cc1 | –
> 50 | > 50 | 0 | > 50000 | COc1ccc(/C=C/c2ccc(C(=O)Nc3cc(C(=O)N4CCN(C)CC4)n(C)c3)cn2)cc1 | –
– | – | 0 | – | COc1cccc(/C=C/c2ccc(C(=O)Nc3cc(C(=O)NN(C)C)n(C)c3)cc2)c1 | –
– | – | 2 | – | CN1CCN(C(=O)c2cc(NC(=O)c3ccc(/C=C/c4cnc5ccccc5c4)cc3)cn2C)CC1 | –

Second part, the molecule before the results:

SMILES | MIC80 [1] [µM] | MIC80 [2] [µM] | ΔTm [3] [°C] | EC50 [4] [nM] | also measured
CN[C@H](CC(C)C)C(=O)N[C@H]1C(=O)N[C@@H](CC(N)=O)C(=O)N[C@H]2C(=O)N[C@H]3C(=O)N[C@H](C(=O)N[C@H](C(=O)O)c4cc(O)cc(O)c4-c4cc3ccc4O)[C@H](O)c3ccc(c(Cl)c3)Oc3cc2cc(c3O[C@@H]2O[C@H](CO)[C@@H](O)[C@H](O)[C@H]2O[C@H]2C[C@](C)(N)[C@H](O)[C@H](C)O2)Oc2ccc(cc2Cl)[C@H]1O [VANCOMYCIN] | 0.39 (≈ 0.565 µg/mL) | 6.25 (≈ 9.06 µg/mL) | – | – | –
Cn1cc(NC(=O)c2cc(NC(=O)c3ccc(/C=C/c4cnc5ccccc5c4)cc3)cn2C)cc1C(=O)NCCN1CCOCC1 [MGB-BP-3] | 0.2 (≈ 0.126 µg/mL) | 0.78 (≈ 0.493 µg/mL) | 20 | < 190 | D [5]: 1.07 10^-10 m²/s; Activity [6]: Active; Activity [7]: Active; Activity [8]: Active
Cn1cc(NC(=O)c2ccc(/C=C/c3cnc4ccccc4c3)cc2)cc1C(=O)NCCN1CCOCC1 | > 50 | > 50 | 10 | 3120 | EC50 [9]: 1600 nM; EC50 [10]: 550 nM; EC50 [11]: 3100 nM; Ratio EC50 [12]: 0.9; EC50 [13]: 3400 nM; D [5]: 1.75 10^-10 m²/s; EC50 [14]: 1200 nM; EC50 [15]: 870 nM; EC50 [16]: 760 nM; EC50 [17]: 3200 nM; EC50 [18]: 600 nM; Ratio EC50 [19]: 0.5; EC50 at 69 h [20]: 6700 nM; Activity [6]: Active; Ratio EC50 [21]: 0.5; Ratio EC50 [22]: 0.9; Activity [23]: Active; Activity [7]: Active; Activity [8]: Active
COc1cccc(/C=C/c2ccc(C(=O)Nc3cc(C(=O)Nc4cc(C(=O)NCCN5CCOCC5)n(C)c4)n(C)c3)cc2)c1 | 6.25 (≈ 3.82 µg/mL) | 25 (≈ 15.3 µg/mL) | 10 | 780 | –
N=C(N)c1ccc(/N=N/Nc2ccc(C(=N)N)cc2)cc1 [DIMINAZENE] | – | – | – | 500 | EC50 [10]: 180 nM; EC50 [11]: 2100 nM; Ratio EC50 [12]: 10.9; EC50 [13]: 200 nM; EC50 [14]: 30 nM; EC50 [15]: 130 nM; EC50 [16]: 170 nM; EC50 [17]: 2300 nM; EC50 [18]: 80 nM; Ratio EC50 [19]: 2.6; Ratio EC50 [21]: 5.9; Ratio EC50 [22]: 9.5

Reference: ChEMBL document CHEMBL5136964, “Truncated S-MGBs: towards a parasite-specific and low aggregation chemotype” (RSC Med Chem, 2021)
